Measured values: ChEMBL document CHEMBL1155804, “Brominated diterpenes with antibacterial activity from the red alga Sphaerococcus coronopifolius” (2008)
In brackets after ≈: the same amount, converted by molar mass.

Key:
Assay type in all cases: functional
Staphylococcus aureus [1] = experiment: Antibacterial activity against Staphylococcus aureus 1199B overexpressing NorA efflux pump after 18 hrs by MTT assay
How it was run: (§1)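 Broth microdilution MIC in Mueller-Hinton broth supplemented to 20 mg/L Ca2+ and 10 mg/L Mg2+. Overnight cultures were adjusted in 0.9% saline to 5 × 10^5 cfu against a McFarland standard, and the sample was serially diluted in broth. Plates included growth, sterile and 3.125% DMSO controls and were incubated 18 h at 37 °C. MICs were determined in duplicate.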

Staphylococcus aureus [2] = experiment: Antibacterial activity against Staphylococcus aureus […] expressing MsrA macrolide efflux pump after 18 hrs by MTT assay; how it was run: as §1
Staphylococcus aureus [3] = experiment: Antibacterial activity against epidemic methicillin-resistant Staphylococcus aureus 15 after 18 hrs by MTT assay; how it was run: as §1
Staphylococcus aureus [4] = experiment: Antibacterial activity against Staphylococcus aureus ATCC 25923 after 18 hrs by MTT assay; conditions: ATCC 25923, 18 h; how it was run: as §1
Staphylococcus aureus [5] = experiment: Antibacterial activity against methicillin-resistant Staphylococcus aureus XU212 expressing TetK efflux pump after 18 hrs by MTT assay; conditions: XU212, 18 h; how it was run: as §1
Staphylococcus aureus [6] = experiment: Antibacterial activity against epidemic methicillin-resistant Staphylococcus aureus 16 expressing mecA after 18 hrs by MTT assay; how it was run: as §1

Structure (SMILES) | MIC (Staphylococcus aureus [1]) [µg/mL] | MIC (Staphylococcus aureus [2]) [µg/mL] | MIC (Staphylococcus aureus [3]) [µg/mL] | MIC (Staphylococcus aureus [4]) [µg/mL] | MIC (Staphylococcus aureus [5]) [µg/mL] | MIC (Staphylococcus aureus [6]) [µg/mL]
CC(C)[C@@H]1C[C@H](O)C=C2[C@H]3[C@](C)(CC[C@@]21CBr)[C@@H](Br)CC[C@@]3(C)O | 16 (≈ 34.5 µM) | 16 (≈ 34.5 µM) | 16 (≈ 34.5 µM) | 16 (≈ 34.5 µM) | 16 (≈ 34.5 µM) | 16 (≈ 34.5 µM)
CC(C)[C@@H]1C[C@H](OO)C=C2[C@@H]3[C@](C)(O)[C@H](O)C[C@H](Br)[C@@]3(C)CC[C@@]21CBr | 16 (≈ 32.2 µM) | 16 (≈ 32.2 µM) | 16 (≈ 32.2 µM) | 32 (≈ 64.5 µM) | 16 (≈ 32.2 µM) | 16 (≈ 32.2 µM)
CC(C)[C@@H]1CC[C@H](O)[C@H]2[C@H]3[C@@](C)(C=CC(=O)[C@]3(C)O)CC[C@@]21CBr | 0.5 (≈ 1.25 µM) | 1 (≈ 2.5 µM) | 0.5 (≈ 1.25 µM) | 0.5 (≈ 1.25 µM) | 1 (≈ 2.5 µM) | 0.25 (≈ 0.626 µM)
CC(C)[C@@H]1CC[C@H](O)[C@H]2[C@H]3[C@](C)(CC[C@@]21CBr)[C@@H](Br)CC(=O)[C@]3(C)O | 32 (≈ 66.6 µM) | 32 (≈ 66.6 µM) | 128 (≈ 267 µM) | 32 (≈ 66.6 µM) | 32 (≈ 66.6 µM) | 64 (≈ 133 µM)
CC(C)[C@@H]1C[C@H](OO)C=C2[C@@H]3[C@](C)(O)[C@@H](O)C[C@H](Br)[C@@]3(C)CC[C@@]21CBr | 16 (≈ 32.2 µM) | 16 (≈ 32.2 µM) | 16 (≈ 32.2 µM) | 32 (≈ 64.5 µM) | 16 (≈ 32.2 µM) | 16 (≈ 32.2 µM)
CC(C)[C@@H]1CC[C@H](O)[C@H]2[C@H]3[C@](C)(CC[C@@]21CBr)[C@@H](Br)CC[C@]3(C)O | 1 (≈ 2.14 µM) | 2 (≈ 4.29 µM) | 2 (≈ 4.29 µM) | 2 (≈ 4.29 µM) | 2 (≈ 4.29 µM) | 1 (≈ 2.14 µM)
CCn1cc(C(=O)O)c(=O)c2cc(F)c(N3CCNCC3)cc21 [NORFLOXACIN] | 32 (≈ 100 µM) | 1 (≈ 3.13 µM) | 0.5 (≈ 1.57 µM) | 0.5 (≈ 1.57 µM) | 8 (≈ 25.1 µM) | 128 (≈ 401 µM)
